Experimental data as given in ChEMBL document CHEMBL1828609, “Strategies to lower the Pgp efflux liability in a series of potent indole azetidine MCHR1 antagonists” (Bioorg Med Chem Lett, 2011).

Tests used:
[1] = Ratio of drug level in brain to plasma in wild type FVB mouse after 8 hrs; format: ADME, cell-free; settings: read-out: BPR
Outline: (§1)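 Single 15 mg/kg intravenous dose given to Pgp knockout and wild-type mice. Brain and plasma levels followed over 8 h, and brain/plasma ratios calculated at each time point.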

[2] = Ratio of drug level in brain to plasma in P-gp transporter knockout FVB mouse after 8 hrs; format: ADME, cell-free; settings: read-out: BPR; outline: as §1
[3] = target: Voltage-gated inwardly rectifying potassium channel KCNH2 (Homo sapiens, UniProt Q12809); assay: Inhibition of human ERG
Sequence of Voltage-gated inwardly rectifying potassium channel KCNH2 (Q12809 whole entry): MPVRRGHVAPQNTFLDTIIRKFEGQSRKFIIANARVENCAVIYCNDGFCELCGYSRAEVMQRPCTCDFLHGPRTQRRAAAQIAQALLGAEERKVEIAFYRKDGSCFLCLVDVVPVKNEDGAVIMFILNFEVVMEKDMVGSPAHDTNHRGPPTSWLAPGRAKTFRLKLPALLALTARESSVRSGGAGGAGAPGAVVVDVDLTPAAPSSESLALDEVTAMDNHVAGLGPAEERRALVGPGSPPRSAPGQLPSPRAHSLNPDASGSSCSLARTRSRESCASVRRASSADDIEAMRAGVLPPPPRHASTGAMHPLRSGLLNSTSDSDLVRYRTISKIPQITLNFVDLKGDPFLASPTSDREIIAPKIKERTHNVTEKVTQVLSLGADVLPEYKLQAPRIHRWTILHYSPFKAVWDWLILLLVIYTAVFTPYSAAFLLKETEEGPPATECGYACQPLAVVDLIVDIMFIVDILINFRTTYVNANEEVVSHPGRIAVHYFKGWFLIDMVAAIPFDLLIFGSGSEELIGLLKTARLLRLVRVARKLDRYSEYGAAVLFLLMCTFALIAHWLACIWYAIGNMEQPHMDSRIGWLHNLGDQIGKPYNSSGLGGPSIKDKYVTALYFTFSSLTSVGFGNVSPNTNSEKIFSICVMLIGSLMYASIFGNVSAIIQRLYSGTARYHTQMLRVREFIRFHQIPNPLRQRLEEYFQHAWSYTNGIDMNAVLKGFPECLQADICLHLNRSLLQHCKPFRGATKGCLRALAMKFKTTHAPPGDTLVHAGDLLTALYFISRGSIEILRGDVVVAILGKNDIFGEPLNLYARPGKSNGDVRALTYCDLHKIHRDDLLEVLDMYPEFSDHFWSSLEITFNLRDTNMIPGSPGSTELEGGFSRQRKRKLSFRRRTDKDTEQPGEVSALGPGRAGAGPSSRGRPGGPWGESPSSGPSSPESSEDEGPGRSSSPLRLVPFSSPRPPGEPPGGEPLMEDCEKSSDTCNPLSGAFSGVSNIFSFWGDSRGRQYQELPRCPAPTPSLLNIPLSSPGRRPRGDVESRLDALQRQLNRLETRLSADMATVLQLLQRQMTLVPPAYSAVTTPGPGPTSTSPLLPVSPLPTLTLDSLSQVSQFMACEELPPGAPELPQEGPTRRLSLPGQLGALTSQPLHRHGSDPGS

[4] = Permeability from apical to basolateral side in MDCK cells expressing human MDR1 assessed as compound recovery; format: ADME, cell-based, Canis lupus familiaris; settings: dog, read-out: permeability
Outline: (§2)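 Bidirectional MDR1-MDCK permeability run with 2 h incubation; percent recovery of compound determined for the A-to-B and B-to-A directions.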

[5] = Permeability from basolateral to apical side in MDCK cells expressing human MDR1 assessed as compound recovery; format: ADME, cell-based, Canis lupus familiaris; settings: dog, read-out: permeability; outline: as §2
[6] = target: Melanin-concentrating hormone receptor 1 (Rattus norvegicus, UniProt P97639); assay: Displacement of [125I]-S36057 from rat MCH1 receptor
Sequence of Melanin-concentrating hormone receptor 1 (P97639 whole entry): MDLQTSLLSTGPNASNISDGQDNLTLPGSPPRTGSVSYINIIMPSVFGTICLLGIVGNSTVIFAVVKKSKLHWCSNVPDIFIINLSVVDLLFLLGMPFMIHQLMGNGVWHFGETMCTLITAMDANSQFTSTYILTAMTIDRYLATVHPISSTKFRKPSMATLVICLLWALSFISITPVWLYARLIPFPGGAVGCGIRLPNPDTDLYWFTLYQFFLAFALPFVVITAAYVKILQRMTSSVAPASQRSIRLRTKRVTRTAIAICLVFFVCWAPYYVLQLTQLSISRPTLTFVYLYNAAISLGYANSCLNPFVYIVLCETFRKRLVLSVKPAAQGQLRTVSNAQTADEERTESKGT

[7] = Drug uptake in rat brain at 10 mg/kg, po after 4 hrs; format: ADME, organism-based; set-up: dose 10 mg/kg, route oral; settings: read-out: Drug uptake
Outline: (§3)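 Rats dosed orally at 10 mg/kg. Brain (ng/g) and plasma (ng/mL) levels taken at 4 h, giving the brain-to-plasma exposure comparison.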

[8] = Plasma concentration in rat at 10 mg/kg, po after 4 hrs; format: ADME, organism-based; set-up: dose 10 mg/kg, route oral; outline: as §3
[9] = Apparent permeability from apical to basolateral side in MDCK cells expressing human MDR1 after 2 hrs; format: ADME, cell-based, Canis lupus familiaris; settings: dog
Outline: (§4)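 MDR1-MDCK monolayers; apparent permeability measured in both directions (A-to-B and B-to-A) after 2 h incubation. Efflux ratio calculated as Papp(B-to-A)/Papp(A-to-B).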

[10] = Apparent permeability from basolateral to apical side in MDCK cells expressing human MDR1 after 2 hrs; format: ADME, cell-based, Canis lupus familiaris; settings: dog; outline: as §4
[11] = Efflux ratio of permeability from basolateral to apical over apical to basolateral side of MDCK cells expressing human MDR1 after 2 hrs; format: ADME, cell-based, Canis lupus familiaris; settings: dog; outline: as §4
[12] = Apparent permeability of the compound at pH 7.4 by PAMPA method; format: ADME
[13] = Apparent permeability of the compound at pH 3 to 7.4 by PAMPA method; format: ADME
[14] = Plasma concentration in wild type FVB mouse at 15 mg/kg, iv after 1 hr; format: ADME, organism-based; set-up: dose 15 mg/kg, route intravenous; outline: as §1
[15] = Plasma concentration in P-gp transporter knockout FVB mouse at 15 mg/kg, iv after 1 hr; format: ADME, organism-based; set-up: dose 15 mg/kg, route intravenous; outline: as §1
[16] = Plasma concentration in wild type FVB mouse at 15 mg/kg, iv after 3 hrs; format: ADME, organism-based; set-up: dose 15 mg/kg, route intravenous; outline: as §1
[17] = Plasma concentration in P-gp transporter knockout FVB mouse at 15 mg/kg, iv after 3 hrs; format: ADME, organism-based; set-up: dose 15 mg/kg, route intravenous; outline: as §1
[18] = Plasma concentration in wild type FVB mouse at 15 mg/kg, iv after 6 hrs; format: ADME, organism-based; set-up: dose 15 mg/kg, route intravenous; outline: as §1
[19] = Plasma concentration in P-gp transporter knockout FVB mouse at 15 mg/kg, iv after 6 hrs; format: ADME, organism-based; set-up: dose 15 mg/kg, route intravenous; outline: as §1
[20] = Plasma concentration in wild type FVB mouse at 15 mg/kg, iv after 8 hrs; format: ADME, organism-based; set-up: dose 15 mg/kg, route intravenous; outline: as §1
[21] = Plasma concentration in P-gp transporter knockout FVB mouse at 15 mg/kg, iv after 8 hrs; format: ADME, organism-based; set-up: dose 15 mg/kg, route intravenous; outline: as §1
[22] = Drug uptake in wild type FVB mouse brain at 15 mg/kg, iv after 1 hr; format: ADME, organism-based; set-up: dose 15 mg/kg, route intravenous; settings: read-out: Drug uptake; outline: as §1
[23] = Drug uptake in P-gp transporter knockout FVB mouse brain at 15 mg/kg, iv after 1 hr; format: ADME, organism-based; set-up: dose 15 mg/kg, route intravenous; settings: read-out: Drug uptake; outline: as §1
[24] = Drug uptake in wild type FVB mouse brain at 15 mg/kg, iv after 3 hrs; format: ADME, organism-based; set-up: dose 15 mg/kg, route intravenous; settings: read-out: Drug uptake; outline: as §1
[25] = Drug uptake in P-gp transporter knockout FVB mouse brain at 15 mg/kg, iv after 3 hrs; format: ADME, organism-based; set-up: dose 15 mg/kg, route intravenous; settings: read-out: Drug uptake; outline: as §1
[26] = Drug uptake in wild type FVB mouse brain at 15 mg/kg, iv after 6 hrs; format: ADME, organism-based; set-up: dose 15 mg/kg, route intravenous; settings: read-out: Drug uptake; outline: as §1
[27] = Drug uptake in P-gp transporter knockout FVB mouse brain at 15 mg/kg, iv after 6 hrs; format: ADME, organism-based; set-up: dose 15 mg/kg, route intravenous; settings: read-out: Drug uptake; outline: as §1
[28] = Drug uptake in wild type FVB mouse brain at 15 mg/kg, iv after 8 hrs; format: ADME, organism-based; set-up: dose 15 mg/kg, route intravenous; settings: read-out: Drug uptake; outline: as §1
[29] = Drug uptake in P-gp transporter knockout FVB mouse brain at 15 mg/kg, iv after 8 hrs; format: ADME, organism-based; set-up: dose 15 mg/kg, route intravenous; settings: read-out: Drug uptake; outline: as §1
[30] = Ratio of drug level in brain to plasma in wild type FVB mouse after 1 hr; format: ADME, cell-free; settings: read-out: BPR; outline: as §1
[31] = Ratio of drug level in brain to plasma in P-gp transporter knockout FVB mouse after 1 hr; format: ADME, cell-free; settings: read-out: BPR; outline: as §1
[32] = Ratio of drug level in brain to plasma in wild type FVB mouse after 3 hrs; format: ADME, cell-free; settings: read-out: BPR; outline: as §1
[33] = Ratio of drug level in brain to plasma in P-gp transporter knockout FVB mouse after 3 hrs; format: ADME, cell-free; settings: read-out: BPR; outline: as §1
[34] = Ratio of drug level in brain to plasma in wild type FVB mouse after 6 hrs; format: ADME, cell-free; settings: read-out: BPR; outline: as §1
[35] = Ratio of drug level in brain to plasma in P-gp transporter knockout FVB mouse after 6 hrs; format: ADME, cell-free; settings: read-out: BPR; outline: as §1
[36] = Drug uptake in rat brain at 10 mg/kg, sc after 4 hrs; format: ADME, organism-based; set-up: dose 10 mg/kg, route subcutaneous; settings: read-out: Drug uptake
Outline: (§5)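 Rat PK with subcutaneous dosing at 10 mg/kg. Brain and plasma concentrations determined 4 h after the dose.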

[37] = Plasma concentration in rat at 10 mg/kg, sc after 4 hrs; format: ADME, organism-based; set-up: dose 10 mg/kg, route subcutaneous; outline: as §5
[38] = Ratio of drug level in brain to plasma in rat; format: ADME, cell-free; settings: read-out: BPR; outline: as §3

CN1CC(c2c[nH]c3cc(-n4ccc(OCc5ccccc5)cc4=O)ccc23)C1
Kp at 8 h [1]: 0.28 | Kp at 8 h [2]: 2.66 | IC50 [3]: 12000 nM | recovery [4]: 72% | recovery [5]: 71% | Ki [6]: 11 nM | concentration at 4 h [7]: 11 ng/g | concentration at 4 h [8]: 48 ng/mL | Papp A→B at 2 h [9]: 0.2 ×10⁻⁶ cm/s | Papp B→A at 2 h [10]: 26.3 ×10⁻⁶ cm/s | efflux ratio at 2 h [11]: 144 | Papp [12]: 4.9 ×10⁻⁶ cm/s | Papp [13]: 16.4 ×10⁻⁶ cm/s | concentration at 1 h [14]: 2280 ng/mL | concentration at 1 h [15]: 3130 ng/mL | concentration at 3 h [16]: 1450 ng/mL | concentration at 3 h [17]: 1380 ng/mL | concentration at 6 h [18]: 623 ng/mL | concentration at 6 h [19]: 689 ng/mL | concentration at 8 h [20]: 538 ng/mL | concentration at 8 h [21]: 607 ng/mL | concentration at 1 h [22]: 143 ng/g | concentration at 1 h [23]: 878 ng/g | concentration at 3 h [24]: 172 ng/g | concentration at 3 h [25]: 1130 ng/g | concentration at 6 h [26]: 148 ng/g | concentration at 6 h [27]: 1580 ng/g | concentration at 8 h [28]: 144 ng/g | concentration at 8 h [29]: 1620 ng/g | Kp at 1 h [30]: 0.06 | Kp at 1 h [31]: 0.28 | Kp at 3 h [32]: 0.12 | Kp at 3 h [33]: 0.82 | Kp at 6 h [34]: 0.24 | Kp at 6 h [35]: 2.3

CN1CC(c2c[nH]c3cc(-n4ccc(OCc5ccccc5F)cc4=O)ccc23)C1
Ki [6]: 6.7 nM | concentration at 4 h [7]: 22 ng/g | concentration at 4 h [8]: 140 ng/mL | Papp A→B at 2 h [9]: 0.2 ×10⁻⁶ cm/s | Papp B→A at 2 h [10]: 25.3 ×10⁻⁶ cm/s | efflux ratio at 2 h [11]: 150

CN1CC(c2c[nH]c3cc(-n4ccc(-c5ccc(Cl)cc5)cc4=O)ccc23)C1
Ki [6]: 7.8 nM | concentration at 4 h [7]: 100 ng/g | concentration at 4 h [8]: 350 ng/mL | Papp A→B at 2 h [9]: 0.9 ×10⁻⁶ cm/s | Papp B→A at 2 h [10]: 53.7 ×10⁻⁶ cm/s | efflux ratio at 2 h [11]: 60

CN1CC(c2cn(C)c3cc(-n4ccc(OCc5ccccc5)cc4=O)ccc23)C1
Ki [6]: 11 nM | concentration at 4 h [36]: 110 ng/g | concentration at 4 h [37]: 4000 ng/mL | Kp [38]: 0.03

COCCN1CC(c2c[nH]c3cc(-n4ccc(OCc5ccccc5)cc4=O)ccc23)C1
Ki [6]: 5.2 nM | concentration at 4 h [7]: 49 ng/g | concentration at 4 h [8]: 310 ng/mL | Papp A→B at 2 h [9]: 0.4 ×10⁻⁶ cm/s | Papp B→A at 2 h [10]: 34.1 ×10⁻⁶ cm/s | efflux ratio at 2 h [11]: 88

O=c1cc(OCc2ccccc2)ccn1-c1ccc2c(C3CN(CCF)C3)c[nH]c2c1
Ki [6]: 4.3 nM | concentration at 4 h [7]: 130 ng/g | concentration at 4 h [8]: 620 ng/mL | Papp A→B at 2 h [9]: 1.4 ×10⁻⁶ cm/s | Papp B→A at 2 h [10]: 58.9 ×10⁻⁶ cm/s | efflux ratio at 2 h [11]: 43

Cn1cc(C2CN(CCF)C2)c2ccc(-n3ccc(-c4ccc(F)cc4)cc3=O)cc21
Ki [6]: 9 nM | concentration at 4 h [7]: 810 ng/g | concentration at 4 h [8]: 1000 ng/mL | Papp A→B at 2 h [9]: 7.1 ×10⁻⁶ cm/s | Papp B→A at 2 h [10]: 45.4 ×10⁻⁶ cm/s | efflux ratio at 2 h [11]: 6.4 | Kp [38]: 0.8

O=c1cc(OCc2ccccc2)ccn1-c1ccc2c(c1)CCN2C1CNC1
Ki [6]: 2.4 nM | concentration at 4 h [7]: 27 ng/g | concentration at 4 h [8]: 130 ng/mL

CN1CC(N2CCc3cc(-n4ccc(OCc5ccccc5)cc4=O)ccc32)C1
Ki [6]: 2.5 nM | concentration at 4 h [7]: 780 ng/g | concentration at 4 h [8]: 500 ng/mL | Papp A→B at 2 h [9]: 2.6 ×10⁻⁶ cm/s | Papp B→A at 2 h [10]: 36.5 ×10⁻⁶ cm/s | efflux ratio at 2 h [11]: 14

O=c1cc(OCc2ccccc2)ccn1-c1ccc2c(c1)CCN2C1CN(CCF)C1
Ki [6]: 4.9 nM | concentration at 4 h [7]: 520 ng/g | concentration at 4 h [8]: 420 ng/mL | Papp A→B at 2 h [9]: 17.7 ×10⁻⁶ cm/s | Papp B→A at 2 h [10]: 38.2 ×10⁻⁶ cm/s | efflux ratio at 2 h [11]: 2.2

CN1CC(N2CCc3cc(-n4ccc(-c5ccc(Cl)cc5)cc4=O)ccc32)C1
Ki [6]: 4.9 nM | concentration at 4 h [7]: 600 ng/g | concentration at 4 h [8]: 190 ng/mL | Kp [38]: > 3

O=c1cc(-c2ccc(Cl)cc2)ccn1-c1ccc2c(c1)CCN2C1CN(CCF)C1
Ki [6]: 6.5 nM | concentration at 4 h [7]: 1100 ng/g | concentration at 4 h [8]: 650 ng/mL | Papp A→B at 2 h [9]: 28.9 ×10⁻⁶ cm/s | Papp B→A at 2 h [10]: 30.1 ×10⁻⁶ cm/s | efflux ratio at 2 h [11]: 1
